Experimental data from different studies.
Compare with care: the assays were run in different laboratories.
Target: RAC-beta serine/threonine-protein kinase (AKT2, Homo sapiens, UniProt P31751)

SMILES	effect on	mode	method	concentration	measurement	result
O=S(=O)(NCCNC/C=C/c1ccc(Br)cc1)c1cccc2cnccc12	cell-free assay	–	–	0.5 µM	remaining signal	75.4%
CCN(CC)c1ccc(C2=NNC(=O)CC2C)cc1[N+](=O)[O-] (stereo not drawn)	enzyme activity	inhibitor	–	10 µM	remaining activity	101%
Cc1ccc(C(=O)NCc2ccsc2)cc1C#Cc1cn(C(C)C)c2ncnc(N)c12	enzyme activity	inhibitor	–	1 µM	activity vs control	99%
CSc1cccnc1N1CCN(Cc2nc3ccccc3[nH]2)CC1	cell-free assay	–	competition with immobilised ligand	1 µM	remaining binding	98%
CNc1cccc2cc(C(=O)Nc3ccc(C(=O)O)cc3)c(=O)[nH]c12	enzyme activity	inhibitor	–	10 µM	inhibition	3.3%
COc1cc(/C=C/C(=O)CC(=O)/C=C/c2ccc(O)c(OC)c2)ccc1O	enzyme activity	inhibitor	–	1 µM	activity vs control	70%
CCCS(=O)(=O)Nc1ccc(F)c(C(=O)c2c[nH]c3ncc(-c4ccc(Cl)cc4)cc23)c1F	enzyme activity	inhibitor	–	1 µM	inhibition	< 10%
C=CC(=O)Nc1cc(Nc2nccc(Nc3cc(Cl)c(F)cc3C(C)(C)O)n2)c(OC)cc1N1CC[C@@H](N(C)C)C1	enzyme activity	inhibitor	–	1 µM	inhibition	-10%
CCC(=O)N[C@H]1CC[C@@H](C(=O)N(C)c2ccc(-c3nc4ccccc4o3)cc2)C1	cell-free assay	–	competition with immobilised ligand	1 µM	remaining binding	89%
FC(F)c1nc2ccccc2n1-c1nc(N2CCOCC2)nc(N2CCOCC2)n1	enzyme activity	inhibitor	–	10 µM	remaining activity	84%
Nc1nc(Nc2ccccc2)sc1C(=O)c1c(F)cccc1F	enzyme activity	inhibitor	–	10 µM	remaining activity	85%
O=S(=O)(NC1CCC(c2cc(F)ccc2F)(S(=O)(=O)c2ccc(Cl)cc2)CC1)C(F)(F)F (stereo not drawn)	cell-free assay	–	competition with immobilised ligand	1 µM	remaining binding	99%
CN(c1ncccc1CNc1nc(Nc2ccc3c(c2)CC(=O)N3)ncc1C(F)(F)F)S(C)(=O)=O	enzyme activity	inhibitor	–	1 µM	inhibition	1.6%
COc1cc(Nc2cnc(C#N)c(O[C@H](C)CN(C)C)n2)ncc1-c1cnn(C)c1	enzyme activity	inhibitor	radiometric	1 µM	remaining activity	81%
Cc1ccc(Nc2nccc(N(C)c3ccc4c(C)n(C)nc4c3)n2)cc1S(N)(=O)=O	enzyme activity	inhibitor	–	0.5 µM	remaining activity	107%
CC(=O)N1CCC(c2ccc(C(=O)NC3=NCCN3)cc2C(F)(F)F)CC1	cell-free assay	–	competition with immobilised ligand	1 µM	remaining binding	91%
Cn1c(=O)n(-c2ccc(C(C)(C)C#N)cc2)c2c3cc(-c4cnc5ccccc5c4)ccc3ncc21	enzyme activity	inhibitor	–	10 µM	remaining activity	106%
Cc1ccc(-n2nc(C(C)(C)C)cc2NC(=O)Nc2ccc(OCCN3CCOCC3)c3ccccc23)cc1	enzyme activity	inhibitor	–	10 µM	inhibition	-15%
Nc1ncnc2occ(-c3ccc(NC(=O)Nc4cc(C(F)(F)F)ccc4F)cc3)c12	cell-free assay	inhibitor	–	20 µM	remaining signal	95%
CC(C)c1ccc(NC(=O)c2cccs2)c(-c2nc3ccccc3[nH]c2=O)c1	enzyme activity	inhibitor	–	1 µM	activity vs control	102%
CC(C)(C)c1nc2c(s1)c1nc(N)ncc1c1ccc(NS(=O)(=O)c3c(F)cccc3F)c(F)c12	enzyme activity	inhibitor	radiometric	1 µM	remaining activity	114%
CNC(=O)c1ccc(Nc2ncc(C(F)(F)F)c(NCc3nccnc3N(C)S(C)(=O)=O)n2)cc1	cell-free assay	–	competition with immobilised ligand	0.1 µM	remaining binding	77%
Oc1cccc(-c2nc(N3CCOCC3)c3oc4ncccc4c3n2)c1	cell-free assay	–	–	0.5 µM	remaining signal	99.1%
c1ccc(N2CCN(Cc3nc4ccccc4[nH]3)CC2)nc1	binding	–	competition with immobilised ligand	1 µM	remaining binding	100%
COc1cc2ncnc(Nc3ccc(Oc4ccccc4)c(C)c3C)c2cc1OC	enzyme activity	inhibitor	–	1 µM	inhibition	1%
O=C(Nc1cnn(-c2csc(C(=O)NC3COC3)c2)c1)Nc1ccccc1Cl	enzyme activity	inhibitor	–	5 µM	remaining activity	88.2%
C[C@@]1(Cc2ccc(C#N)cc2)C(=O)N(c2cc(Cl)cc(Cl)c2)c2ncc(C(=O)NC3(c4nc(C5CCC5)no4)CC3)n21	cell-free assay	–	competition with immobilised ligand	1 µM	remaining binding	100%
CC/C(=N\NC(=O)NCc1cccc(O)c1)c1ccc(O)c(C)c1O	enzyme activity	inhibitor	–	0.1 µM	inhibition	0.2%
O=C(NCc1ncc(C(F)(F)F)cc1Cl)c1ccc2c(c1)C1(CCS(=O)(=O)CC1)[C@H](C1CC1)N2S(=O)(=O)c1ccc(F)cc1	cell-free assay	–	competition with immobilised ligand	1 µM	remaining binding	100%
O=C1NC(=O)c2cc(Nc3ccc(F)cc3)c(Nc3ccc(F)cc3)cc21	cell-free assay	–	–	0.5 µM	remaining signal	95.1%
